Assay results taken from ChEMBL document CHEMBL1125421, “Cholesterol lowering bile acid binding agents: novel lipophilic polyamines” (1992).

Experiments:
Type in all cases: functional
[1] = test system: Coturnix coturnix; experiment: Effect on serum VLDL+LDL cholesterol (relative to cholestipol hydrochloride) at a dose of 50 mg/kg BW per day
Outline: (§1)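 Cholesterol-fed Japanese quail given compound mixed in diet for 2 weeks; controls diet alone (n = 17-20), positive controls colestipol hydrochloride 1000 mg/kg per day (n = 8-10), treated groups 10 birds. Jugular bleed; VLDL+LDL precipitated from serum with PEG-8000 in 0.2 M glycine pH 9, centrifuged 2000g 45 min 4 °C. Log-transformed cholesterol gives T/C; relative potency from doses giving T/C=0.5 using common slope -0.79.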

[2] = test system: Coturnix coturnix; experiment: Effect on serum VLDL+LDL cholesterol (relative to cholestipol hydrochloride) at a dose 100 of mg/kg BW per day; outline: as §1
[3] = test system: Coturnix coturnix; experiment: Effect on serum VLDL+LDL cholesterol (relative to cholestipol hydrochloride) at a dose of 150 mg/kg BW per day; outline: as §1
[4] = test system: Coturnix coturnix; experiment: Effect on serum VLDL+LDL cholesterol (relative to cholestipol hydrochloride) at a doses of 50, 150 mg/kg BW per day; outline: as §1
[5] = test system: Coturnix coturnix; experiment: Effect on serum VLDL+LDL cholesterol (relative to cholestipol hydrochloride) at a doses of 10, 25, 50, 100, 150 mg/kg BW per day; outline: as §1
[6] = test system: Coturnix coturnix; experiment: Effect on serum VLDL+LDL cholesterol (relative to cholestipol hydrochloride) at a doses of 25,50 mg/kg BW per day; outline: as §1
[7] = test system: Coturnix coturnix; experiment: Effect on serum VLDL+LDL cholesterol (relative to cholestipol hydrochloride) at a dose of 100, 300 mg/kg BW per day; outline: as §1
[8] = test system: Coturnix coturnix; experiment: Effect on serum VLDL+LDL cholesterol (relative to cholestipol hydrochloride) at a doses of 100, 150, 300 mg/kg BW per day; outline: as §1
[9] = test system: Coturnix coturnix; experiment: Effect on serum VLDL+LDL cholesterol (relative to cholestipol hydrochloride) at a doses of 25, 50, 100 mg/kg BW per day; outline: as §1
[10] = test system: Coturnix coturnix; experiment: Effect on serum VLDL+LDL cholesterol (relative to cholestipol hydrochloride) at a dose of 100 mg/kg BW per day; outline: as §1
[11] = test system: Coturnix coturnix; experiment: Effect on serum VLDL+LDL cholesterol (relative to cholestipol hydrochloride) at a doses of 25,50, 100 mg/kg BW per day; outline: as §1

Question: How did the Relative potency [1] turn out when `O=C(NCCN(CCNC1CCCCCCCCCCC1)CCNC1CCCCCCCCCCC1)c1ccccc1` was run?
Answer: 11

Question: How did the Relative potency [1] turn out when `CN(C)CCN(CCN(C)C1CCCCCCCCCCC1)CCN(C)C1CCCCCCCCCCC1` was run?
Answer: 24

Question: `CCCCCCCCCCCCCCCCNCCN(CCN)CCN` was tested. Which Relative potency [2] did it give?
Answer: 6

Question: Which Relative potency [3] does the source give for `CN(CCN(CC[N+](C)(C)C)CC[N+](C)(C)C)C1CCCCCCCCCCC1.[I-].[I-]` here?
Answer: 2

Question: Which Relative potency [3] does the source give for `NCCN(CCNC1CCCCCCCCCCCCCC1)CCNC1CCCCCCCCCCCCCC1` here?
Answer: 7

Question: For `COC(=O)CCN(CCN(CCN(CCC(=O)OC)C1CCCCCCCCCCC1)CCN(CCC(=O)OC)C1CCCCCCCCCCC1)C1CCCCCCCCCCC1`, which Relative potency [1] is on record?
Answer: 4

Question: With `C1CCCCCC(NCCN(CCNC2CCCCCCCCCCC2)CCNC2CCCCC2)CCCCC1` as the compound, how does the Relative potency [1] read?
Answer: 21

Question: For `NCCN(CCN)CCNC1CCCCCCCCCCCCCCC1`, which Relative potency [1] is on record?
Answer: 10

Question: Which Relative potency [4] does the source give for `COC(=O)CCNCCN(CCNCCC(=O)OC)CCNC1CCCCCCCCCCC1` here?
Answer: 7

Question: For `NCCN(CCNC1CCCCCCCCCCC1)CCNC1CCCCCCCCCCC1`, which Relative potency [5] is on record?
Answer: 13

Question: For `c1ccc(CNCCN(CCNC2CCCCCCCCCCC2)CCNC2CCCCCCCCCCC2)cc1`, which Relative potency [6] is on record?
Answer: 18

Question: How did the Relative potency [6] turn out when `C1CCCCCC(NCCN(CCNC2CCCCCCCCCCC2)CCNC2CCC3(CC2)OCCO3)CCCCC1` was run?
Answer: 19

Question: With `NCCN(CCN)CCNC1CCCCCCCCCCC1` as the compound, how does the Relative potency [7] read?
Answer: 5

Question: `N#CCCNCCN(CCNCCC#N)CCNC1CCCCCCCCCCC1` was tested. Which Relative potency [3] did it give?
Answer: 2

Question: Which Relative potency [1] does the source give for `N#CCCNCCN(CCNC1CCCCCCCCCCC1)CCNC1CCCCCCCCCCC1` here?
Answer: 21

Question: `NCCN(CCN)CCNC1CCCCCCCCCCCCCC1` was tested. Which Relative potency [8] did it give?
Answer: 7

Question: How did the Relative potency [3] turn out when `CN(CCN(CCN(C)C1CCCCC1)CCN(C)C1CCCCC1)C1CCCCC1` was run?
Answer: 5

Question: Which Relative potency [9] does the source give for `NCCN(CCNC(=O)c1ccccc1)CCNC(=O)c1ccccc1` here?
Answer: 5

Question: With `NCCN(CCN)CCNCc1ccc(-c2ccccc2)cc1` as the compound, how does the Relative potency [10] read?
Answer: 2

Question: With `NCCCOCCN(CCOCCCN)CCOC1CCCCCCCCCCC1` as the compound, how does the Relative potency [3] read?
Answer: 2

Question: For `C1CCCCCC(NCCN(CCNC2CCCCCCCCCCC2)CCNC2CCCCCCCCCCC2)CCCCC1`, which Relative potency [11] is on record?
Answer: 6

Question: Which Relative potency [3] does the source give for `C1CCC(NCCN(CCNC2CCCCC2)CCNC2CCCCC2)CC1` here?
Answer: 3

Question: With `NCCCNCCN(CCNCCCN)CCNC1CCCCCCCCCCC1` as the compound, how does the Relative potency [3] read?
Answer: 4

Question: How did the Relative potency [10] turn out when `NCCNC(=O)CCNCCN(CCNCCC(=O)NCCN)CCNC1CCCCCCCCCCC1` was run?
Answer: 5

Question: `c1ccc(CNCCN(CCNC2C3CC4CC(C3)CC2C4)CCNC2C3CC4CC(C3)CC2C4)cc1` (centres undefined) was tested. Which Relative potency [1] did it give?
Answer: 13

Question: Which Relative potency [1] does the source give for `Cl.Cl.Cl.NCCN(CCNC1CCCCCCCCCCC1)CCNC1CCCCCCCCCCC1` here?
Answer: 13

Question: With `Cl.Cl.Cl.c1ccc(CNCCN(CCNC2CCCCCCCCCCC2)CCNC2CCCCCCCCCCC2)cc1` as the compound, how does the Relative potency [1] read?
Answer: 29

Question: How did the Relative potency [10] turn out when `CCN(CC)CCN(CCN(CC)CC)CCN(CC)C1CCCCCCCCCCC1.Cl.Cl.Cl` was run?
Answer: 8

Question: With `Cl.Cl.Cl.Cl.NCCN(CCNC1CCCCCCCCCCC1)CCNC1CCCCCCCCCCC1` as the compound, how does the Relative potency [1] read?
Answer: 12
